ChEMBL document CHEMBL1212823, “m-Azipropofol (AziPm) a photoactive analogue of the intravenous general anesthetic propofol” (J Med Chem, 2010)
Values after ≈ are worked out from the molar mass of the structure shown. Active and inactive are the calls of the source. No cut-off for these calls is given here.

What was measured:
[1] = target: T1, GABA-A receptor; alpha-1/beta-2/gamma-2 (Rattus norvegicus) (UniProt P18508+P62813+P63138); assay: Activation of rat alpha-1-beta-2-gamma-2L expressed in HEK293 cells assessed as potentiation of GABA-induced current at 0.3 to 3 uM by electrophysiological assay relative to control; format: cell-based
[2] = tested on: Xenopus laevis; assay: Anesthetic effect on Xenopus laevis tadpole assessed as loss of startle reflex after 30 mins; format: functional, organism-based; settings: 0.5 h
Procedure, shortened: (§1)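 Xenopus tadpoles in groups of 10, in 30 mL pond water containing a range of compound concentrations, incubated 30 min to equilibrate. Water was then replaced with fresh pond water and recovery followed over 24 h.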

[3] = target: T1, GABA-A receptor; alpha-1/beta-2/gamma-2 (Rattus norvegicus); assay: Activation of rat alpha-1-beta-2-gamma-2L expressed in HEK293 cells at 30 uM by electrophysiological assay; format: cell-based
[4] = tested on: Xenopus laevis; assay: Anesthetic effect on Xenopus laevis tadpole assessed as loss of spontaneous motion measured for 30 seconds after 30 mins; format: functional, organism-based; settings: 0.5 h; procedure, shortened: as §1
[5] = Binding affinity to horse spleen apoferritin using 1-AMA by fluorescence competition method
[6] = species: Equus caballus; assay: Binding affinity to horse spleen apoferritin by isothermal titration calorimetry
Procedure, shortened: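 Sequential titrations were linked and corrected with ligand-into-buffer, buffer-into-protein and buffer-into-buffer controls. Heats were fitted to a single binding-site class, Hill slope fixed at 1; mean with 95% CI.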

[7] = species: Equus caballus; assay: Binding affinity to horse spleen apoferritin using 1-AMA by fluorescence competition assay
Procedure, shortened: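 HSAF 7 μM with 7 μM 1-aminoanthracene in pH 7.4 PBS, titrated with compound 0–110 μM. Excitation 380 nm, emission 400–800 nm, baseline-corrected. Variable-slope Hill fit gave IC50 and Hill slope; KD obtained by Cheng–Prusoff correction for the 1-AMA competitor.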

[8] = Solubility of the compound in water; format: physicochemical
Procedure, shortened: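 Extinction coefficient of the 368 nm diazirine band determined in methanol at known concentration; maximal concentration in distilled water then calculated from UV absorbance using that coefficient.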

[9] = Chemical stability of the compound assessed as half life in presence of UV irradiation; format: physicochemical
Procedure, shortened: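 A 160 μM solution in distilled water in a 1 cm quartz cuvette was irradiated at 350 nm for 30 min. UV spectra were taken every 3 min to follow loss of the diazirine peak (368 nm); t1/2 reported with 95% CI.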

Row | SMILES | fold change (FC) [1] | EC50 [2] [nM] | Activity [3] | EC50 [4] [nM] | Kd [5] [nM] | Activity [6] [µM] | Activity [7] [µM] | solubility [8] [µM] | half-life [9] [min]
1 | CC(C)c1cccc(C(C)C)c1O [PROPOFOL] | 9.3 | 2800 | Active | 1100 | 10000 | 4.8 | 12 |  | 
2 | CC(C)c1ccc(C2(C(F)(F)F)N=N2)cc1O | 1.7 | 3100 | inactive | 1100 | 19000 | 21 | 23 | 185 (≈ 45.2 µg/mL) | 34
